L major viab – inhibitors of Leishmania major promastigote growth | Leishmania major promastigotes, resazurin fluorescence viability | inhibition, % at 10 µM | 200,000 compounds, 9% hits; in the data active = inhibition above about 50%;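 note: promastigotes grown with compound for 44 hours at 28 °C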
Diaphorase act – diaphorase activation or chemical reduction counter-screen; Diaphorase/resazurin coupled assay, resorufin fluorescence, 16 min; stronger effect = higher value; 1 = vehicle wells, 0 = NADH-free wells; activation factor at 20 µM; 190,000 compounds, 0.005% hits; AID 1229;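 active = diaphorase activity raised at least twofold by the compound at 20 µM; inactive = activation factor below 2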
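System – purified diaphorase enzyme from Clostridium kluyveri · Input – enzyme 0.07 U/mL final · Also added – final NADH 0.114 mM, resazurin 0.1 mM · Measured by – fluorescence of resorufin, 544 nm excitation, 590 nm emission · Timing – 16 min enzyme reaction, ambient temperature · Measure – resorufin increase flagging diaphorase activators or reducers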
PMI act hi M6P – PMI (human) activation, high substrate; activation factor at 20 µM; P34949; 190,000 compounds, 0.34% hits; coupled PMI enzyme assay, resazurin fluorescence, 20 min; stronger effect = higher value; 1 = untreated enzyme, 0 = substrate-free blank;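 active = activation factor of 2 or more at 20 µM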
Target sequence (P34949 whole entry, looked up): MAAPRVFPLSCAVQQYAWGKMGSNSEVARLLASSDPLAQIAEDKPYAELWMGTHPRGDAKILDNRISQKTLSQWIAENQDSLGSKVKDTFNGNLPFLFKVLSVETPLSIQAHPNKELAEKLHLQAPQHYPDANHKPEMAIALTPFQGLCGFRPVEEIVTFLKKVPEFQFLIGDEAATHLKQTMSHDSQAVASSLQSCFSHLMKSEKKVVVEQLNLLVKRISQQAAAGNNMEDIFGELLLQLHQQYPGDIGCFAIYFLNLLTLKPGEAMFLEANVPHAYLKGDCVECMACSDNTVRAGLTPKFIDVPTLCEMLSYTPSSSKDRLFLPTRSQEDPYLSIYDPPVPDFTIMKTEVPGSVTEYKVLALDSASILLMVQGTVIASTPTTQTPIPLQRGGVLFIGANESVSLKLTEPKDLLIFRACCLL
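Test system: human PMI in coupled enzyme assay; Input: PMI at 15 ng/mL final; Medium: HEPES buffer, pH 7.4; Schedule: 20 min incubation at room temperature; Technique: resorufin fluorescence at Ex 544/Em 590 nm; Compound: 20 µM single dose; Probe or stimulus: Near-saturating mannose-6-phosphate, 1.0 mM.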
WT yeast gro inh – growth inhibition of WT yeast, mitochondrial fusion screen; 190,000 compounds, 2.1% hits; inhibition, % at 10 µM; mitochondrial fusion phenotypic screen, WT strain; in the data active = inhibition above about 58%; tested in S. cerevisiae
PMI activator – increases human mannose-6-phosphate isomerase activity; P34949; purified human PMI, coupled resazurin fluorescence, 20 min; stronger effect = higher value; 1 = vehicle control, 0 substrate-free wells; activation factor at 20 µM; 190,000 compounds, 0.005% hits; AID 1214;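 active = activation factor of 2 or more at 20 µM, relative to plate controls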
Numbers without * were called inactive; . = not tested or not shown. In the library only some 10% were active in any assay of this set; here they are far more common.

SMILES	L major viab	Diaphorase act	PMI act hi M6P	WT yeast gro inh	PMI activator
O=C(NCCCN1CCOCC1)c1ccco1	-1.3	0.9	1	5.8	1
CCOC(=O)c1ccc(NC(=S)N(CCCN(CC)CC)Cc2ccco2)cc1	99.7*	0.8	1	-2.6	0.9
O=C(NCCCN1CCOCC1)c1cc2ccccc2o1	79.5*	0.9	1	.	0.9
Cc1cc2cc(C(c3nnnn3Cc3ccco3)N3CCc4ccccc43)c(=O)[nH]c2cc1C (centres undefined)	19.5	0.2	0.9	14.3	0.6
CC(C)NCCCOc1ccc(Cl)cc1Br	94.5*	1	1	13.0	0.9
Cc1cccnc1Nc1nc(-c2ccccn2)cs1	100.4*	0.8	0.8	-2.8	0.8
Cn1c(=O)oc2cc(S(=O)(=O)NCCC(=O)N3CC=C(c4ccccc4)CC3)ccc21	6.4	0.8	0.7	7.5	0.9
O=C1C(=O)N(C2CCCC2)C(=O)N1Cc1c(F)cccc1Cl	1.3	0.9	0.9	8.3	1.1
O=c1c([N+](=O)[O-])cccn1Cc1cccc(Cl)c1	19.6	0.9	1	0.4	1
CCc1ccc(CNCc2cccnc2)cc1	90.1*	1	1	1.2	0.9
COc1ccc(C2CC(c3ccccc3)=NN2C(=O)COC(=O)C2CC2)cc1 (centres undefined)	3.8	1	1.1	13.3	1
CCN1CCN(c2ncnc3c2c(-c2ccccc2)cn3-c2ccc(F)cc2)CC1	86.2*	1	1	26.0	1
CCN(CC)C(=O)CSc1nc(N)c2c3c(sc2n1)CC(C)CC3 (centres undefined)	64.2*	0.9	1	32.7	1
O=C(Nc1cccc(Cl)c1)Nc1ccc(Br)cc1F	67.6*	0.8	0.9	27.5	0.9
CC(=O)Nc1ccc(OS(=O)(=O)c2c(C)cc(C)cc2C)cc1	80.3*	1	1	4.6	1
Cn1c(=O)n(CCOc2ccc(Cl)cc2Cl)c2ccccc21	-1.2	0.8	0.9	6.1	0.9
COc1ccc(C2=NN(C(N)=S)C(c3ccco3)C2)cc1 (centres undefined)	23.4	0.8	0.6	-2.9	0.8
Cc1csc(NC(=O)c2cncc(Br)c2)n1	2.5	1	1	18.6	1
CCN(CC)c1ccc(NC(=O)COC(=O)COc2ccccc2[N+](=O)[O-])cc1	-5.8	0.8	0.8	-12.0	0.8
O=C(c1nnsc1S(=O)c1ccc(Cl)cc1)N1CCOCC1 (centres undefined)	100.5*	1	1	38.2	1.1
COc1cc(-c2nnc(CSc3nnc(N)s3)o2)cc(OC)c1OC	0.3	0.9	1	0.8	1
C=CCNc1nc(N)c(C(=O)c2ccc3c(c2)OCO3)s1	50.2*	1	1	26.4	1.1
CCN(CC)CC(O)COc1ccc2c(c1)c(C(C)=O)c(C)n2-c1ccccc1 (centres undefined)	100.2*	0.9	1.1	-13.8	1.1
O=[N+]([O-])c1ccc(Nc2ccccc2)nc1	55.5*	0.9	1	-35.1	1
CC(C1CCN(Cc2cn(C)nc2-c2cccc(Cl)c2)CC1)N1CCOCC1 (centres undefined)	69.3*	1	0.9	4.2	0.9
SMILES	L major viab	Diaphorase act	PMI act hi M6P	WT yeast gro inh	PMI activator
CCCCNC(=O)CN1C(=O)NC2(CCCc3ccccc32)C1=O (centres undefined)	-2.1	0.9	1	14.2	1
Cc1ccc2c(c1)C(c1ccc(N3CCOCC3)cc1)=NNC(c1cccs1)=N2	85.9*	1	1.1	30.8	1.1
O=C(CN1CCC(n2cnc3cc(F)ccc32)CC1)Nc1ccccc1Br	47.2	0.9	0.9	11.3	0.9
CC(C)C(=O)NC(NC(=O)C(C)C)c1ccc([N+](=O)[O-])cc1	1.7	1	1.1	5.0	1.1
CCCCOC(=O)CCN1C(=O)/C(=C2\SC(=S)N(CCC(=O)OCCCC)C2=O)SC1=S	65.8*	0.9	0.9	1.7	0.8
C=CCN1C(=O)/C(=C/C=C2/N(CC)c3ccc(S(=O)(=O)N(C)C)cc3N2CC)SC1=S	3.3	0.7	0.6	26.0	0.7
Fc1ccc(-c2n[nH]c(=S)c3ccccc23)cc1	2.7	0.9	2.4*	10.4	1.8

Source: PubChem
